Test results as given in ChEMBL document CHEMBL4130629 (J Med Chem, 2018).
Converted amounts (≈) assume the structure as drawn.

Tests used:
[1] = Drug uptake in Sprague-Dawley rat plasma assessed as BMS-626529 level at <= 25 mg/kg, po after 3 hrs; format: ADME, organism-based; details: in vivo
Method in brief: (§1)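 Rats were dosed orally with parent (solution in PEG-400/EtOH/0.1 N NaOH at ≤25 mg/kg; suspension at 200 mg/kg) or with prodrug as an aqueous solution. Plasma AUC of the parent drug was compared between the two.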

[2] = system: Rattus norvegicus; test: Oral bioavailability in Sprague-Dawley rat assessed as BMS-626529 formation at 5 mg/kg; format: ADME, organism-based; details: in vivo
[3] = system: Human immunodeficiency virus 1; test: Antiviral activity against recombinant pseudotyped HIV1 subtype C infected in human U87 cells expressing CD4/CCR5/CXCR4 by luciferase reporter gene assay; format: functional, organism-based; details: Human immunodeficiency virus 1, subtype C, U-87 MG
[4] = system: Human immunodeficiency virus 1; test: Antiviral activity against recombinant pseudotyped HIV1 subtype B infected in human U87 cells expressing CD4/CCR5/CXCR4 by luciferase reporter gene assay; format: functional, organism-based; details: Human immunodeficiency virus 1, subtype B, U-87 MG
[5] = target: Envelope glycoprotein gp160 (Human immunodeficiency virus 1) (UniProt Q6QLK5); test: Binding affinity to HIV-1 JRFL gp120 assessed as half life for dissociation
Sequence of Envelope glycoprotein gp160 (Human immunodeficiency virus 1) (Q6QLK5 1-814): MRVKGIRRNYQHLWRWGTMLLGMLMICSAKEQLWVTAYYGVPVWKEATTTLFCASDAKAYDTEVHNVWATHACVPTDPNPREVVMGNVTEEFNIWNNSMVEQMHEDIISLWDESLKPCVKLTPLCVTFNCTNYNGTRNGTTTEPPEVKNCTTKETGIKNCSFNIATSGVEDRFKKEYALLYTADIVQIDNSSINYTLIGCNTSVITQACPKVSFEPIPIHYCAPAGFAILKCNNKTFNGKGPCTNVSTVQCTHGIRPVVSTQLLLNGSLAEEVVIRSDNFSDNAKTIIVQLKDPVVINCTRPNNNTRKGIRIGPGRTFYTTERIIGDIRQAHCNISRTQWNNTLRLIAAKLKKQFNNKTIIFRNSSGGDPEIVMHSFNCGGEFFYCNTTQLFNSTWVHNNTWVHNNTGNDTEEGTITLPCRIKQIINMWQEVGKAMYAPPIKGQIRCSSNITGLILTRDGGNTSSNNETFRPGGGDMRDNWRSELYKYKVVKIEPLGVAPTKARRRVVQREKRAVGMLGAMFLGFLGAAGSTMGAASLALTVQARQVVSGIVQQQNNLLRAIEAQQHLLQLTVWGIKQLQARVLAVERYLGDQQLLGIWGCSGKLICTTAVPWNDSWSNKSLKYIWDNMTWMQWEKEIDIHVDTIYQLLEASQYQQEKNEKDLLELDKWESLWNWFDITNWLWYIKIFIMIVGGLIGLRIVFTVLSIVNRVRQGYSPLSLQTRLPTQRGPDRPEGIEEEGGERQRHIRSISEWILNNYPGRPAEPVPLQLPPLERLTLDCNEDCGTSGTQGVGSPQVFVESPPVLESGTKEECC

[6] = AUC in Sprague-Dawley rat at 5 mg/kg, po after 24 hrs; format: ADME, organism-based; design: time < 24 hr, dose 5 mg/kg, route oral; details: in vivo
Method in brief: (§2)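 Male Sprague-Dawley rats (300−350 g) with jugular vein and/or bile duct cannulas, n = 3 per route; dosed as a solution in PEG-400/ethanol (90/10). The iv dose was 1 mg/kg given as a 0.5 min bolus, with jugular blood sampled from 2 to 1440 min. The po dose was 5 mg/kg after an overnight fast, sampled from 15 to 1440 min. Plasma was taken from EDTA blood.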

[7] = system: Canis familiaris; test: Oral bioavailability in beagle dog assessed as BMS-626529 formation at 5 mg/kg; format: ADME, organism-based, Canis lupus familiaris; details: in vivo
[8] = system: Human immunodeficiency virus 1; test: Antiviral activity against recombinant pseudotyped HIV1 subtype A infected in human U87 cells expressing CD4/CCR5/CXCR4 by luciferase reporter gene assay; format: functional, organism-based; details: Human immunodeficiency virus 1, subtype A, U-87 MG
[9] = Drug uptake in Sprague-Dawley rat plasma assessed as BMS-626529 level at 200 mg/kg, po after 3 hrs; format: ADME, organism-based; details: in vivo
[10] = system: Cynomolgus monkey; test: Oral bioavailability in cynomolgus monkey assessed as BMS-626529 formation at 5 mg/kg administered via gavage; format: ADME, organism-based, Macaca fascicularis; details: in vivo
[11] = Aqueous solubility of the compound at pH 10; format: physicochemical; details: buffer
Method in brief: (§3)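 Crystalline solid sample; aqueous solubility measured in buffers at the stated pH.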

[12] = system: MT2; test: Cytotoxicity against human MT2 cells assessed as decrease in cell viability after 3 days […]; format: functional; details: MT2, 72 h
[13] = Aqueous solubility of the compound at pH 1; format: physicochemical; details: buffer; method in brief: as §3
[14] = Permeability in human Caco2 cells; format: ADME, cell-based; details: Caco-2, read-out: permeability
[15] = AUC in beagle dog at 5 mg/kg, po; format: ADME, organism-based, Canis lupus familiaris; details: in vivo
Method in brief: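 Crossover study in three male beagle dogs (12 ± 0.4 kg) with a one-week washout between routes; dosed in PEG-400/ethanol (90/10) with pH adjusted by 0.1 N NaOH. After an overnight fast, 5 mg/kg was given by oral gavage. Serial blood was drawn before dosing and at 15–1440 min.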

[16] = Prodrug activation in Sprague-Dawley rat plasma assessed as BMS-626529 formation at 200 mg/kg, po after 3 hrs; format: organism-based; details: in vivo; method in brief: as §1
[17] = Stability of the compound under acidic condition at 37 degC after 24 hrs; format: physicochemical
Method in brief: (§4)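 Aqueous solubility was measured across pH 1.5–8.2 at room temperature. Solution stability under acidic and neutral conditions, and solid-state stability, were followed for at least 24 h at 37 °C.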

[18] = Stability of the compound under neutral condition at 37 degC after 24 hrs; format: physicochemical; method in brief: as §4
[19] = target: T1, Alkaline phosphatase, placental type (Homo sapiens, UniProt P05187); test: Prodrug activation in human hepatocytes assessed as BMS-626529 formation; format: cell-based
T1 sequence (P05187 whole entry): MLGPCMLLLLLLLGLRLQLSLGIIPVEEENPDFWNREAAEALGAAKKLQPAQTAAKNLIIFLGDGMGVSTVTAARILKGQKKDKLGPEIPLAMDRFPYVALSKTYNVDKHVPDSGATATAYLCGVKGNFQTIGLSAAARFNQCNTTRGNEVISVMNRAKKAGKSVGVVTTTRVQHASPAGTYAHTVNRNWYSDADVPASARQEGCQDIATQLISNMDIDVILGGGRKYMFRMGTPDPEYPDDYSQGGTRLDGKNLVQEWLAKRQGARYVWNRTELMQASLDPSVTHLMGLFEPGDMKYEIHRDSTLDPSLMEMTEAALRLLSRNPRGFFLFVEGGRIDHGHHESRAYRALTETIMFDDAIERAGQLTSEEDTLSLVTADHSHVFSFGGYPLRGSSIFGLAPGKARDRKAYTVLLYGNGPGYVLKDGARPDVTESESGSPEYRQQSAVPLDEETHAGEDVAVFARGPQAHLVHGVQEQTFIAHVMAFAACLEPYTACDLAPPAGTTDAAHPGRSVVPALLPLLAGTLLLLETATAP

[20] = Stability of the compound in solid state at 37 degC after 24 hrs; format: physicochemical; method in brief: as §4
[21] = system: Canis familiaris; test: Toxicity in beagle dog assessed as rapid emesis at 250 mg/kg, po qd; format: organism-based, Canis lupus familiaris; details: in vivo
[22] = system: Homo sapiens; test: Prodrug activation in normal healthy human assessed as BMS-626529 formation at 100 to 1000 mg dosed as standard capsule formulation; format: organism-based; details: in vivo, po
Method in brief: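 Single ascending dose phase 1 trial in normal healthy volunteers: prodrug given as a standard capsule at 100, 200, 400, 600, 800 and 1000 mg. Plasma exposure of the parent drug was measured.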

[23] = Aqueous solubility of the compound at pH 1.5 to 8.2; format: physicochemical; details: buffer; method in brief: as §4
[24] = target: T1, Alkaline phosphatase, placental type; test: Prodrug activation assessed as human placental alkaline phosphatase mediated BMS-626529 formation; details: isolated protein
[25] = Prodrug activation in beagle dog plasma assessed as BMS-626529 formation 125 mg/kg, po bid; format: organism-based, Canis lupus familiaris; details: in vivo
[26] = Prodrug activation in beagle dog plasma assessed as BMS-626529 formation 46 mg/kg, po bid; format: organism-based, Canis lupus familiaris; details: in vivo
[27] = Prodrug activation in Sprague-Dawley rat plasma assessed as BMS-626529 formation at <= 25 mg/kg, po after 3 hrs; format: organism-based; details: in vivo; method in brief: as §1
[28] = Metabolic stability in human liver microsomes assessed as parent compound remaining after 10 mins; format: ADME, microsome; details: read-out: Stability
Method in brief: (§5)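 Compound at 3 μM was incubated with human or rat liver microsomes, and the percentage of parent compound remaining was measured after 10 min.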

[29] = Half life in Sprague-Dawley rat at 1 mg/kg, iv; format: ADME, organism-based; details: in vivo
[30] = system: Human immunodeficiency virus 1; test: Antiviral activity against ENV pseudotyped CCR5-tropic HIV1 […] infected in human HeLa67 cells after 3 days by luciferase reporter gene assay; format: functional, organism-based; details: Human immunodeficiency virus 1, HeLa67, 72 h
Method in brief: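 Single-cycle infection with env-deleted, luciferase-reporter HIV-1 pseudotyped with the JRFL (CCR5) envelope, supplied by transfection; viral titers normalized by luminescence without compound. HeLa 67 cells were infected in the presence of compounds given as 3-fold serial dilutions made from 30 mM DMSO stocks.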

[31] = Metabolic stability in rat liver microsomes assessed as parent compound remaining after 10 mins; format: ADME, microsome; details: read-out: Stability; method in brief: as §5
[32] = Volume of distribution at steady state in Sprague-Dawley rat at 1 mg/kg, iv; format: ADME, organism-based; details: in vivo, read-out: Vdss; method in brief: as §2
[33] = target: Cytochrome P450 3A4 (Homo sapiens, UniProt P08684); test: Inhibition of CYP3A4 (unknown origin); format: ADME
Sequence of Cytochrome P450 3A4 (P08684 whole entry): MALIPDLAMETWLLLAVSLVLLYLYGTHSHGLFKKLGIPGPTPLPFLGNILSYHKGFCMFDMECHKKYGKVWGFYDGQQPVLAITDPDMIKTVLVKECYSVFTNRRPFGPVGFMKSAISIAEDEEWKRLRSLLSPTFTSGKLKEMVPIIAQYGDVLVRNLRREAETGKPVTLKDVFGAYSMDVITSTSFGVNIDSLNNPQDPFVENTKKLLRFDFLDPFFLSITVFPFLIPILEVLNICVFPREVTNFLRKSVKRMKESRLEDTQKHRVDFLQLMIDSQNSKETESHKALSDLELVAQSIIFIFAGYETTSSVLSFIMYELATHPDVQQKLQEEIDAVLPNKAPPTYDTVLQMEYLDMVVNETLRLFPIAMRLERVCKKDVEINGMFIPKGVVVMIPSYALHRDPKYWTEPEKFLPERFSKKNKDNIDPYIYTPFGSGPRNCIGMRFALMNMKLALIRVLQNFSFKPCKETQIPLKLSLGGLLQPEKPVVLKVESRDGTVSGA

[34] = Oral bioavailability in Sprague-Dawley rat at 5 mg/kg; format: ADME, organism-based; details: in vivo; method in brief: as §2
[35] = AUC in cynomolgus monkey at 5 mg/kg, po administered via gavage; format: ADME, organism-based, Macaca fascicularis; details: in vivo
Method in brief: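 Crossover study in three male cynomolgus monkeys (10 ± 0.8 kg) with a one-week washout between routes; dosed in PEG-400/ethanol (90/10) with pH adjusted by 0.1 N NaOH. After an overnight fast, 5 mg/kg was given by oral gavage. Serial blood was drawn before dosing and at 15–1440 min.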

[36] = target: Envelope glycoprotein gp160 (Human immunodeficiency virus 1, UniProt Q6QLK5); test: Inhibition of [3H]BMS-488043 binding to HIV-1 JRFL gp120 after 1 hr by scintillation counting method
Sequence of Envelope glycoprotein gp160 (Q6QLK5 whole entry): as the sequence (Q6QLK5 1-814) above

[37] = system: Human immunodeficiency virus 1; test: Antiviral activity against HIV1 infected in patients assessed as reduction in maxmum viral RNA by measuring log10 viral copies at 1800 mg, bid measured at day 8; format: functional
[38] = system: Human immunodeficiency virus 1; test: Selectivity ratio of EC50 for ENV pseudotyped CCR5-tropic HIV1 […] in presence of 40%human serum to EC50 for ENV pseudotyped CCR5-tropic HIV1 […] in absence of 40%human serum; format: functional
Method in brief: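 Single-cycle assay: env-deleted HIV-1 firefly-luciferase reporter virus pseudotyped by transfection with the JRFL (CCR5-tropic) envelope; HeLa 67 cells infected with compound (DMSO stocks, 3-fold serial dilutions). Luciferase read 3 days post-infection.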

[39] = system: Human immunodeficiency virus 1; test: Antiviral activity against HIV1 infected in patients assessed as reduction in plasma viral load by measuring log10 viral copies at 800 mg, bid measured at day 8 (reference value: 0.02 log10 copies/ml); format: functional
[40] = system: Human immunodeficiency virus 1; test: Antiviral activity against HIV1 infected in patients assessed as reduction in plasma viral load by measuring log10 viral copies at 1800 mg, bid measured at day 8; format: functional
[41] = Half life in human liver microsomes; format: ADME, microsome
[42] = system: Human immunodeficiency virus 1; test: Antiviral activity against HIV1 infected in patients assessed as reduction in maxmum viral RNA by measuring log10 viral copies at 800 mg, bid measured at day 8; format: functional
[43] = Protein binding in human plasma; format: ADME, cell-free; details: read-out: PPB (converted)

## COc1cnc(-n2cnc(C)n2)c2[nH]cc(C(=O)C(=O)N3CCN(C(=O)c4ccccc4)CC3)c12
[1]
  Drug uptake: Active
[2]
  bioavailability: 80 to 122%
[3]
  IC50: 7.09 nM
[4]
  IC50: 4.59 nM
[5]
  T1/2: 7.63 h
[6]
  AUC at 24 h: 111 µM·h
[7]
  bioavailability: 80 to 122%
[8]
  IC50: 87.9 nM
[9]
  Drug uptake: Active
[10]
  bioavailability: 80 to 122%
[11]
  solubility: 70 µg/mL (≈ 148 µM)
[12]
  CC50: > 300000 nM
[13]
  solubility: 50 µg/mL (≈ 106 µM)
[14]
  Papp: 18.2 ×10⁻⁶ cm/s
[15]
  AUC: 61 µM·h

## COc1cnc(-n2cnc(C)n2)c2c1c(C(=O)C(=O)N1CCN(C(=O)c3ccccc3)CC1)cn2COP(=O)(O)O.NC(CO)(CO)CO [FOSTEMSAVIR TROMETHAMINE]
[16]
  Drug metabolism: Metabolite_Detected
[17]
  Stability: Stable
[18]
  Stability: Stable
[19]
  Drug metabolism: Metabolite_Detected
[20]
  Stability: Stable
[21]
  Activity: Toxic
[22]
  Drug metabolism: Dose-dependent effect
[23]
  solubility: > 11000 µg/mL
[24]
  Drug metabolism: Metabolite_Detected
[25]
  Drug metabolism: Metabolite_Detected
[26]
  Drug metabolism: Metabolite_Detected
[27]
  Drug metabolism: Metabolite_Detected

## COc1cnc(-n2cncn2)c2[nH]cc(C(=O)C(=O)N3CCN(C(=O)c4ccccc4)CC3)c12
[28]
  remaining at 10 min: 83%
[6]
  AUC at 24 h: 48.7 µM·h
[29]
  half-life: 2.6 h
[30]
  EC50: 0.09 nM
[31]
  remaining at 10 min: 97%
[32]
  Vd: 0.4 L/kg
[33]
  IC50: 1000 nM
[12]
  CC50: > 300000 nM
[34]
  bioavailability: 90%
[14]
  Papp: 14.6 ×10⁻⁶ cm/s

## COc1ncc(OC)c2c(C(=O)C(=O)N3CCN(C(=O)c4ccccc4)CC3)c[nH]c12
[35]
  AUC: 28 µM·h
[36]
  Kd: 19 nM
[5]
  T1/2: 0.717 h
[37]
  log(activity): 1.32 /ml
[38]
  Ratio EC50: 1.9 - 3.7
[39]
  log(activity): 0.72 /ml
[6]
  AUC at 24 h: 15 µM·h
[40]
  log(activity): 0.96 /ml
[41]
  half-life: > 1.67 h
[30]
  EC50: 0.88 nM
[42]
  log(activity): 1.5 /ml
[43]
  fraction unbound: 0.05
[12]
  CC50: > 300000 nM
[15]
  AUC: 43 µM·h
